# Test results published in PubChem BioAssay.
# Activity calls are given as the source filed them.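 Rule for the calls, unless noted: active = NADPH fluorescence slope more negative than the mean of all samples by about 3 SD, 99.7% confidence; inactive = the rest.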
# Key:
# [1] = inhibitors of TNFa-induced NFkB p65 translocation, primary screen, imaging, HUVEC, MLSMR starter and 10KST1 sets (AID 438;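 active = inhibition above 20% together with a positive visual image hit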;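 note: compound added about 3h40 before a 20 min TNFalpha stimulation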;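 for inhibition: signal is the nuclear over cytoplasmic p65 intensity ratio per well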); conditions: HUVEC TNFa-induced p65 nuclear translocation; cell count: measured here: nuclei count (cytotoxicity indicator), at 2.08 µM; inhibition: at 2 µM, stronger effect = higher value, 0% TNFa-plus-vehicle, 100% no-TNFa wells
# [2] = endothelial E-selectin expression blockers – imaging, HUVEC, immunofluorescence, MLSMR starter and 10KST1 sets, primary screen (AID 487;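 active = visually confirmed hit in the image check and inhibition above 20%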;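 for inhibition: signal is fraction of cell area covered by stained E-selectin grains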;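 for nuclei count: 100% = median nuclei count of all wells on the same plate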); conditions: HUVEC TNFalpha-induced E-selectin immunofluorescence imaging, at 2 µM; inhibition: stronger effect = higher value; nuclei count: measured here: cell number, toxicity
# [3] = Primary imaging screen for DUSP6 inhibitors that restore phospho-Erk in transfected HeLa cells, chemical complementation (AID 609;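 active = compounds giving at least 50% inhibition in the cell-based MKP-3 phosphatase rescue imaging test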;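 for inhibition: phospho-Erk level distribution per well compared with pooled transfected vehicle control wells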); conditions: HeLa MKP-3 transfected, phospho-Erk imaging KS statistic, at 10 µM, cells stimulated with TPA for 15 min
# [4] = target: Dual specificity protein phosphatase 6 (Homo sapiens) (UniProt Q16828); test: as above; conditions: HeLa MKP-3 transfected, phospho-Erk imaging KS statistic; at 10 µM; stronger effect = higher value; cells stimulated with TPA for 15 min
# Sequence of Dual specificity protein phosphatase 6 (Homo sapiens) (Q16828 whole entry, looked up): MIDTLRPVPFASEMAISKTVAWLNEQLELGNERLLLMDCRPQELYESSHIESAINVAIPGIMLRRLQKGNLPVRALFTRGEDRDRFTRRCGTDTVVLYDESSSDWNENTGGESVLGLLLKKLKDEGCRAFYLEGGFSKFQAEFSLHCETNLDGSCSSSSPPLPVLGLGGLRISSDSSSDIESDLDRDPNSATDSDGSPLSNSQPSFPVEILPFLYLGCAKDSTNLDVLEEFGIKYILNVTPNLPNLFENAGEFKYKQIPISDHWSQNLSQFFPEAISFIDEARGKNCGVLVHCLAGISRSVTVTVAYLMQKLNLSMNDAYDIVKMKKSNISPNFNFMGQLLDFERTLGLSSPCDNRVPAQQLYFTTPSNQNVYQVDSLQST
# [5] = target: Voltage-gated potassium channel subunit beta-2 (Rattus norvegicus) (UniProt P62483); test: inhibitors of rat Kvbeta2 reductase activity – biochemical, NADPH fluorescence, primary screen (AID 622;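 active = fluorescence slope higher than the sample average by over 3 SD, cut at about -0.22 in these data, passing the limit was not always enough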;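 note: slope of raw intensity against log time taken from 70 to 1610 s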); conditions: recombinant KvBeta, 4-cyanobenzaldehyde reduction, at 10 µM, stronger effect = higher value
# Sequence of Voltage-gated potassium channel subunit beta-2 (Rattus norvegicus) (P62483 whole entry, looked up): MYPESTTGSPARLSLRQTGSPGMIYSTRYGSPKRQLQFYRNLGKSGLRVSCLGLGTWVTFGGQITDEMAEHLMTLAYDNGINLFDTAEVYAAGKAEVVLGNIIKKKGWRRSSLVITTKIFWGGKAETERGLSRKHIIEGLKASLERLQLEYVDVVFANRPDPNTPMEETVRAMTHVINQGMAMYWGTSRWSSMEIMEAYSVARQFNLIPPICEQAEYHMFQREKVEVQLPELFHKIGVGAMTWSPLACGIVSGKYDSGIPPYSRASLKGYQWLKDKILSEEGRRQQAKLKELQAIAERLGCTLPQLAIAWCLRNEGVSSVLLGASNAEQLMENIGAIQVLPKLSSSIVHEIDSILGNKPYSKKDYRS
# [6] = target: Voltage-gated potassium channel subunit beta-2 (Rattus norvegicus) (UniProt P62483); test: enhancers of rat Kvbeta2 NADPH turnover – biochemical, NADPH fluorescence, primary screen (AID 623); conditions: Recombinant KvBeta, NADPH fluorescence decrease slope, 10 min; at 10 µM; stronger effect = lower value;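 note: fluorescence intensity change per second fitted from 20 to 320 s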
# [7] = target: Alpha-2C adrenergic receptor (Homo sapiens) (UniProt P18825); test: compounds altering alpha2C-coupled GIRK flux – cell-based, HEK293 alpha2C/GIRK1/2, thallium flux, primary screen (AID 624;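 active = fluorescence slope after compound addition differing from the mean of all screened samples at 99.7% confidence, in either direction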;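 note: slope of fluorescence ratio to pre-addition baseline per second over 15 to 24 s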); conditions: thallium flux BTC fluorescence, at 10 µM, actives lie on both sides
# Sequence of Alpha-2C adrenergic receptor (Homo sapiens) (P18825 whole entry, looked up): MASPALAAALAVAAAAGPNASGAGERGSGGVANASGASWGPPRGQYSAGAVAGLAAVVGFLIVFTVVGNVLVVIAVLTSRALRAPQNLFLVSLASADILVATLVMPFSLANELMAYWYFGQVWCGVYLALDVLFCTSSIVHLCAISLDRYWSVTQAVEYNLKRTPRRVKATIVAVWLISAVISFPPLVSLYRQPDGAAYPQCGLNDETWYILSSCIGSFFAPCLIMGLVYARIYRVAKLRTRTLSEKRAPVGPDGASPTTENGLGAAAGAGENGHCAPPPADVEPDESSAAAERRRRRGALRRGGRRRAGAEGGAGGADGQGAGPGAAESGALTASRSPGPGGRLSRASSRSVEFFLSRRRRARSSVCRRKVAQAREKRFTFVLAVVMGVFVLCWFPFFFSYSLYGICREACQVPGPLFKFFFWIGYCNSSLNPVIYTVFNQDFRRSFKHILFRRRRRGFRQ
# [8] = inhibitors of larval lipid processing in zebrafish, primary screen, whole organism, PED6 fluorescence, gall bladder and intestine (AID 686;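 active = a full or partial loss of lipid-probe fluorescence in the fish gall bladder, intestine or both, judged by eye; inactive = no fluorescence loss, or compound toxic to the fish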;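 note: larvae 5 to 7 days old with five fish per well; signal comes from phospholipase A2 cleavage of quenched PED6 carried via bile; overnight exposure to compound and PED6 before scoring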); conditions: Zebrafish larvae PED6 lipid processing, fluorescence scoring; screened at 20 µM (by protocol)
# Method in brief: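 Test system – live zebrafish larvae aged 5-7 days, whole organism · Buffer or medium – E3 fish medium · Reagent – quenched phospholipase substrate PED6, 100 nM final, ingested by larvae · Doses – 20 µM single dose · Incubation – overnight compound and PED6 incubation · Technique – visual fluorescence microscopy scoring of gall bladder, gut · Read-out basis – visual per-well fluorescence inhibition score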
# [9] = loss of swimming-algae plug formation – whole organism, Chlamydomonas reinhardtii, WT vs cilia-less mutant, absorbance, 96-well, primary screen (AID 463189;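 active = inhibition at or above 50% relative to wild type and mutant plate controls; inactive = inhibition below 50%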;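 note: 0% = wild type cc124 cells in DMSO and 100% = ciliumless bld1 mutant cells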); conditions: Chlamydomonas reinhardtii gravitaxis, OD600 absorbance, 2 days; at 10 µM; stronger effect = higher value
# [10] = measured here: cell density z-score
# [11] = measured here: nuclear c-Myc green intensity z-score
# [12] = measured here: nuclear pErk red intensity z-score, stronger effect = higher value
Compound,cell count [1],inhibition [1],inhibition [2],nuclei count [2] [%],"z-score [3, 10]","z-score [3, 11]","z-score [3, 12]",inhibition [4],fluorescence slope [5],NADPH fluorescence slope [6],slope [7],outcome [8],inhibition [9]
COC(=O)c1ccc(Oc2nc3ccccc3n3c(C)nnc23)cc1,328,-6.8% (inactive),-57.8% (inactive),74,0.524,1.04,-0.937,24.7% (inactive),-0.434 (inactive),-1.9e-05 (inactive),0.00622 (inactive),inactive,27% (inactive)
COc1ccccc1N1CCN(C(=O)c2c(C)cc(=O)oc2C)CC1,275,-1.5% (inactive),-18.9% (inactive),95.9,-0.53,2.24,-0.762,11.4% (inactive),-0.461 (inactive),-8.2e-05 (inactive),0.00477 (inactive),inactive,-9.22% (inactive)
O=C1c2ccccc2C(=O)C1c1ccc2ccccc2n1,336,-17.4% (inactive),-56% (inactive),109,-0.111,-0.223,0.575,-7.28% (inactive),-0.43 (inactive),-2.4e-05 (inactive),0.00379 (inactive),inactive,-14.2% (inactive)
Cc1ccc(N2C(=O)CC(N(O)C3CC(=O)N(c4ccc(C)cc4)C3=O)C2=O)cc1 (configuration not stated),364,0% (inactive),28.2% (inactive),126,0.996,0.402,0.988,-0.584% (inactive),-0.427 (inactive),-0.000136 (inactive),0.0056 (inactive),inactive,54.9% (active)
CC(C)CN1C(=O)NC(NC(=O)c2cccnc2)(C(F)(F)F)C1=O (configuration not stated),488,-2.8% (inactive),-106% (inactive),130,0.462,-0.157,-1.2,1.75% (inactive),-0.505 (inactive),-7.1e-06 (inactive),0.00612 (inactive),inactive,-0.985% (inactive)
CCCCC1CC1C(=O)Nc1ccc(OC)c(OC)c1 (configuration not stated),421,-0.9% (inactive),-42.1% (inactive),190,-1.27,-0.533,0.586,-8.95% (inactive),-0.39 (inactive),-2.3e-05 (inactive),0.00756 (inactive),inactive,22% (inactive)
COc1ccc(C(=O)C(CN2CCCC2)c2ccccc2)cc1 (configuration not stated),653,-4.3% (inactive),0.2% (inactive),178,-0.885,0.507,1.21,1.75% (inactive),-0.521 (inactive),-8.7e-05 (inactive),0.00506 (inactive),inactive,5.7% (inactive)
Cc1onc(-c2ccccc2Cl)c1C(=O)N1CCN(c2nc3ccccc3s2)CC1,340,-8.1% (inactive),-48.8% (inactive),168,1.76,-0.608,-1.2,25.4% (inactive),-0.417 (inactive),-0.000136 (inactive),0.00481 (inactive),inactive,13% (inactive)
Cc1ccc(NC(=O)CSC2=C(C#N)C(c3ccco3)C3=C(CCCC3=O)N2)cc1 (configuration not stated),382,1.6% (inactive),-118% (inactive),144,1.1,-0.193,-0.0699,-0.584% (inactive),-0.438 (inactive),-5.7e-07 (inactive),0.00635 (inactive),inactive,32.7% (inactive)
Oc1ccc(C=Nc2ccc3ncccc3c2)c(O)c1,490,-5.8% (inactive),-113% (inactive),117,1.18,-0.733,-0.981,3.66% (inactive),-0.477 (inactive),-3.5e-05 (inactive),0.00388 (inactive),inactive,-13.6% (inactive)
COCc1cc(C)nc(SCC(=O)Nc2ccc(C)c(C)c2)c1C#N,618,-2.6% (inactive),-92.9% (inactive),161,-2.03,0.714,1.02,5.65% (inactive),-0.269 (inactive),-9.9e-06 (inactive),0.00532 (inactive),inactive,-8.23% (inactive)
Clc1cccc(-c2nn3c(-c4cccc(Cl)c4)nnc3s2)c1,612,-7.8% (inactive),-20.4% (inactive),169,1.02,1.46,-0.806,-4.27% (inactive),-0.412 (inactive),-0.000162 (inactive),0.00698 (inactive),inactive,14.4% (inactive)
CCCCCCC(=O)N1CCN(c2cc3c(cc2F)c(=O)c(C(=O)O)cn3CC)CC1,402,6% (inactive),-166% (inactive),224,-1.36,0.0882,0.161,6.04% (inactive),-0.0683 (inactive),-1.7e-05 (inactive),0.0054 (inactive),inactive,4.18% (inactive)
C/C(=N\O)c1ccc2[nH]ccc2c1,578,0.2% (inactive),45.4% (inactive),161,0.0779,0.348,-0.861,-7.01% (inactive),-0.341 (inactive),-3.6e-05 (inactive),0.00435 (inactive),inactive,-2.54% (inactive)
